Measured values taken from ChEMBL document CHEMBL2150947, “Pyrazolopyridine inhibitors of B-Raf(V600E). Part 4: rational design and kinase selectivity profile of cell potent type II inhibitors” (Bioorg Med Chem Lett, 2012).

What was measured:
[1] = target: T1, Serine/threonine-protein kinase B-raf (Homo sapiens, UniProt P15056, V600E); test: Inhibition of full length B-Raf V600E mutant
[2] = target: T1, Serine/threonine-protein kinase B-raf; test: Inhibition of B-Raf V600E mutant in human Malme-3M cells assessed as ERK phosphorylation; format: cell-based
Summary of the method: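 Mechanistic cellular read-out: inhibition of basal ERK phosphorylation in Malme-3M melanoma cells; IC50 taken as the mean of at least two experiments.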

T1 sequence (P15056 2-766 V600E limits assumed): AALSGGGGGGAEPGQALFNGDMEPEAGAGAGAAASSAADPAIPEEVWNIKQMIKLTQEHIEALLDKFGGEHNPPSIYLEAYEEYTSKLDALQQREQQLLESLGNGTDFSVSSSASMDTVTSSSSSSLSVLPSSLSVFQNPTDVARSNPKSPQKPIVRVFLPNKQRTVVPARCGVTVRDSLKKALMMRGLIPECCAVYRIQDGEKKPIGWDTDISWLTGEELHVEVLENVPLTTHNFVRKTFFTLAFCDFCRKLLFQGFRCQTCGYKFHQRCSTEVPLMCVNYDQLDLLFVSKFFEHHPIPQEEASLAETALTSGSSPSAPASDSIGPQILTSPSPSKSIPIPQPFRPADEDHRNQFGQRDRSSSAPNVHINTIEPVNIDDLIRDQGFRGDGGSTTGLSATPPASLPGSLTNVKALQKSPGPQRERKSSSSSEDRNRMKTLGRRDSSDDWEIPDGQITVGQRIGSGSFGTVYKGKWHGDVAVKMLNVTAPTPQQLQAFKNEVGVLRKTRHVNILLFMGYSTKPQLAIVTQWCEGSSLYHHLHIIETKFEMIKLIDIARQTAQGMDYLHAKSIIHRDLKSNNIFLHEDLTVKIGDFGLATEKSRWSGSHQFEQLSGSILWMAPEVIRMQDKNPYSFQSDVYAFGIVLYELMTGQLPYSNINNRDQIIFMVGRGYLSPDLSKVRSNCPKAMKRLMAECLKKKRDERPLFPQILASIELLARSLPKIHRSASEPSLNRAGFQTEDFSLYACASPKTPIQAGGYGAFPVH

Row | SMILES | IC50 [1] | IC50 [2]
1 | CC(C)(C#N)c1cccc(C(=O)Nc2ccc(F)c(C(=O)Nc3cnc4[nH]ncc4c3)c2F)c1 | 3.5 nM | 430 nM
2 | COc1n[nH]c2ncc(NC(=O)c3c(F)ccc(NC(=O)c4ccccc4)c3F)cc12 | 39 nM | > 12000 nM
3 | COc1n[nH]c2ncc(NC(=O)c3c(F)ccc(NC(=O)c4cccc(C(C)(C)C#N)c4)c3F)cc12 | – | 180 nM
4 | CC(C)(C#N)c1cccc(C(=O)Nc2ccc(F)c(C(=O)Nc3cnc4[nH]ccc4c3)c2F)c1 | 6.8 nM | 440 nM
5 | CC(C)(C#N)c1cccc(C(=O)Nc2ccc(F)c(C(=O)Nc3cnc4[nH]nc(C5CC5)c4c3)c2F)c1 | 3 nM | 520 nM
6 | COc1n[nH]c2ncc(NC(=O)c3cc(NC(=O)c4cccc(C(C)(C)C#N)c4)ccc3F)cc12 | 1 nM | 20 nM
7 | COc1n[nH]c2ncc(NC(=O)c3cccc(NC(=O)c4cccc(C(C)(C)C#N)c4)c3)cc12 | 0.9 nM | 140 nM
8 | COc1n[nH]c2ncc(NC(=O)c3cccc(NC(=O)c4cccc(C(C)(C)C#N)c4)c3F)cc12 | 5.1 nM | 1800 nM
9 | COc1n[nH]c2ncc(NC(=O)c3cc(NC(=O)c4ccc(Cl)c(C(F)(F)F)c4)ccc3F)cc12 | 1.3 nM | 96 nM
10 | COc1n[nH]c2ncc(NC(=O)c3cc(NC(=O)c4cccc(C(C)(C)C#N)c4)ccc3Cl)cc12 | 1.2 nM | 22 nM
11 | COc1n[nH]c2ncc(NC(=O)c3cc(NC(=O)c4cccc(C(C)(C)C#N)c4)ccc3C)cc12 | 1.9 nM | 18 nM
12 | COc1n[nH]c2ncc(NC(=O)c3cccc(C(=O)Nc4ccccc4)c3)cc12 | 80 nM | > 10000 nM
13 | COc1n[nH]c2ncc(NC(=O)c3cc(C(=O)Nc4cccc(C(F)(F)F)c4)ccc3C)cc12 | 6.6 nM | 52 nM
14 | O=C(Nc1ccccc1)Nc1cccc(C(=O)Nc2cnc3[nH]ncc3c2)c1 | 0.7 nM | > 10000 nM
